System: U2OS
Assay: Multiplex assay against U2OS
Format: toxicity, cell-based
Details: human
Summary of the method: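 Four dyes were applied at seeding to live cells: Hoechst33342, BioTracker Green Microtubule Cytoskeleton Dye, MitoTracker Red and Annexin V Alexa Fluor 680. Imaging after compound addition used a CQ1 microscope at 37°C and 5% CO2. CellPathfinder machine-learning gating then sorted cells into Hoechst high-intensity objects or normal cells, normal cells into healthy, pyknosed or fragmented nuclei, and pyknosed cells into mitotic or apoptotic, with tubulin, mitochondrial-mass and membrane-permeability phenotypes given as per cents of healthy-nucleus cells.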

[1] = 12 h, 1 µM, compound concentration 1 uM, replicate 1
[2] = 12 h, 1 µM, compound concentration 1 uM, replicate 2
[3] = 12 h, 10 µM, compound concentration 10 uM, replicate 1
[4] = 12 h, 10 µM, compound concentration 10 uM, replicate 2
[5] = 24 h, 1 µM, compound concentration 1 uM, replicate 1
[6] = 24 h, 1 µM, compound concentration 1 uM, replicate 2
[7] = 24 h, 10 µM, compound concentration 10 uM, replicate 1
[8] = 24 h, 10 µM, compound concentration 10 uM, replicate 2
[9] = 48 h, 1 µM, compound concentration 1 uM, replicate 1
[10] = 48 h, 1 µM, compound concentration 1 uM, replicate 2
[11] = 48 h, 10 µM, compound concentration 10 uM, replicate 1
[12] = 48 h, 10 µM, compound concentration 10 uM, replicate 2

CN1C[C@H](C(=O)N[C@]2(C)O[C@@]3(O)[C@@H]4CCCN4C(=O)[C@H](Cc4ccccc4)N3C2=O)C[C@@H]2c3cccc4[nH]cc(c34)C[C@H]21.CS(=O)(=O)O [DIHYDROERGOTAMINE MESYLATE]
Population Apoptotic (%) [1]: 82%
Population Fragmented Nuclei (%) [1]: 24%
Population Healthy Nuclei (%) [1]: 65%
Population Hoechst High Intensity Objects (%) [1]: 1%
Population Membrane Permeable-Phenotype (%) [1]: 6%
Population Mitochondria Different-Phenotype (%) [1]: 2%
Population Mitotic Cells (%) [1]: 17%
Population Normal (%) [1]: 98%
Population Pyknosed Nuclei (%) [1]: 10%
Population Tubulin-Different-Phenotype (%) [1]: 2%
Total Cell Count [1]: 233
Population Apoptotic (%) [2]: 84%
Population Fragmented Nuclei (%) [2]: 23%
Population Healthy Nuclei (%) [2]: 63%
Population Membrane Permeable-Phenotype (%) [2]: 14%
Population Mitochondria Different-Phenotype (%) [2]: 1%
Population Mitotic Cells (%) [2]: 15%
Population Pyknosed Nuclei (%) [2]: 13%
Population Tubulin-Different-Phenotype (%) [2]: 7%
Total Cell Count [2]: 101
Population Apoptotic (%) [3]: 71%
Population Fragmented Nuclei (%) [3]: 19%
Population Healthy Nuclei (%) [3]: 73%
Population Hoechst High Intensity Objects (%) [3]: 2%
Population Membrane Permeable-Phenotype (%) [3]: 5%
Population Mitochondria Different-Phenotype (%) [3]: 1%
Population Mitotic Cells (%) [3]: 28%
Population Normal (%) [3]: 97%
Population Pyknosed Nuclei (%) [3]: 7%
Population Tubulin-Different-Phenotype (%) [3]: 3%
Total Cell Count [3]: 298
Population Apoptotic (%) [4]: 100%
Population Healthy Nuclei (%) [4]: 77%
Population Hoechst High Intensity Objects (%) [4]: 1%
Population Mitochondria Different-Phenotype (%) [4]: 0%
Population Mitotic Cells (%) [4]: 0%
Population Normal (%) [4]: 98%
Population Pyknosed Nuclei (%) [4]: 2%
Population Tubulin-Different-Phenotype (%) [4]: 0%
Total Cell Count [4]: 144
Population Apoptotic (%) [5]: 89%
Population Fragmented Nuclei (%) [5]: 23%
Population Healthy Nuclei (%) [5]: 67%
Population Hoechst High Intensity Objects (%) [5]: 0%
Population Membrane Permeable-Phenotype (%) [5]: 2%
Population Mitochondria Different-Phenotype (%) [5]: 0%
Population Mitotic Cells (%) [5]: 10%
Population Normal (%) [5]: 99%
Population Pyknosed Nuclei (%) [5]: 9%
Population Tubulin-Different-Phenotype (%) [5]: 2%
Total Cell Count [5]: 307
Population Apoptotic (%) [6]: 100%
Population Fragmented Nuclei (%) [6]: 21%
Population Healthy Nuclei (%) [6]: 65%
Population Hoechst High Intensity Objects (%) [6]: 1%
Population Membrane Permeable-Phenotype (%) [6]: 8%
Population Mitochondria Different-Phenotype (%) [6]: 2%
Population Mitotic Cells (%) [6]: 0%
Population Normal (%) [6]: 98%
Population Pyknosed Nuclei (%) [6]: 13%
Population Tubulin-Different-Phenotype (%) [6]: 4%
Total Cell Count [6]: 132
Population Apoptotic (%) [7]: 88%
Population Fragmented Nuclei (%) [7]: 18%
Population Healthy Nuclei (%) [7]: 73%
Population Hoechst High Intensity Objects (%) [7]: 1%
Population Membrane Permeable-Phenotype (%) [7]: 4%
Population Mitochondria Different-Phenotype (%) [7]: 2%
Population Mitotic Cells (%) [7]: 11%
Population Normal (%) [7]: 98%
Population Pyknosed Nuclei (%) [7]: 8%
Population Tubulin-Different-Phenotype (%) [7]: 2%
Total Cell Count [7]: 337
Population Apoptotic (%) [8]: 92%
Population Fragmented Nuclei (%) [8]: 16%
Population Healthy Nuclei (%) [8]: 75%
Population Mitotic Cells (%) [8]: 7%
Population Tubulin-Different-Phenotype (%) [8]: 1%
Total Cell Count [8]: 163
Population Apoptotic (%) [9]: 80%
Population Fragmented Nuclei (%) [9]: 14%
Population Healthy Nuclei (%) [9]: 78%
Population Hoechst High Intensity Objects (%) [9]: 2%
Population Membrane Permeable-Phenotype (%) [9]: 2%
Population Mitochondria Different-Phenotype (%) [9]: 2%
Population Mitotic Cells (%) [9]: 19%
Population Normal (%) [9]: 97%
Population Pyknosed Nuclei (%) [9]: 7%
Population Tubulin-Different-Phenotype (%) [9]: 1%
Total Cell Count [9]: 427
Population Apoptotic (%) [10]: 90%
Population Fragmented Nuclei (%) [10]: 11%
Population Healthy Nuclei (%) [10]: 76%
Population Hoechst High Intensity Objects (%) [10]: 1%
Population Membrane Permeable-Phenotype (%) [10]: 6%
Population Mitotic Cells (%) [10]: 10%
Population Normal (%) [10]: 98%
Population Pyknosed Nuclei (%) [10]: 11%
Population Tubulin-Different-Phenotype (%) [10]: 4%
Total Cell Count [10]: 173
Population Apoptotic (%) [11]: 95%
Population Fragmented Nuclei (%) [11]: 14%
Population Healthy Nuclei (%) [11]: 75%
Population Hoechst High Intensity Objects (%) [11]: 3%
Population Membrane Permeable-Phenotype (%) [11]: 7%
Population Mitochondria Different-Phenotype (%) [11]: 3%
Population Mitotic Cells (%) [11]: 4%
Population Normal (%) [11]: 96%
Population Pyknosed Nuclei (%) [11]: 9%
Population Tubulin-Different-Phenotype (%) [11]: 3%
Total Cell Count [11]: 452
Population Apoptotic (%) [12]: 100%
Population Fragmented Nuclei (%) [12]: 19%
Population Healthy Nuclei (%) [12]: 72%
Population Membrane Permeable-Phenotype (%) [12]: 3%
Population Mitochondria Different-Phenotype (%) [12]: 1%
Population Mitotic Cells (%) [12]: 0%
Population Pyknosed Nuclei (%) [12]: 8%
Population Tubulin-Different-Phenotype (%) [12]: 2%
Total Cell Count [12]: 217

CSc1nc(NC2CCCC2)c([N+](=O)[O-])c(NC2CCCC2)n1 [GS-39783]
Population Apoptotic (%) [1]: 82%
Population Fragmented Nuclei (%) [1]: 25%
Population Healthy Nuclei (%) [1]: 66%
Population Hoechst High Intensity Objects (%) [1]: 2%
Population Membrane Permeable-Phenotype (%) [1]: 4%
Population Mitochondria Different-Phenotype (%) [1]: 3%
Population Mitotic Cells (%) [1]: 17%
Population Normal (%) [1]: 97%
Population Pyknosed Nuclei (%) [1]: 8%
Population Tubulin-Different-Phenotype (%) [1]: 1%
Total Cell Count [1]: 209
Population Apoptotic (%) [2]: 80%
Population Fragmented Nuclei (%) [2]: 18%
Population Healthy Nuclei (%) [2]: 76%
Population Hoechst High Intensity Objects (%) [2]: 3%
Population Mitochondria Different-Phenotype (%) [2]: 0%
Population Mitotic Cells (%) [2]: 20%
Population Normal (%) [2]: 96%
Population Pyknosed Nuclei (%) [2]: 5%
Total Cell Count [2]: 96
Population Apoptotic (%) [3]: 88%
Population Fragmented Nuclei (%) [3]: 30%
Population Healthy Nuclei (%) [3]: 63%
Population Hoechst High Intensity Objects (%) [3]: 3%
Population Membrane Permeable-Phenotype (%) [3]: 9%
Population Mitochondria Different-Phenotype (%) [3]: 5%
Population Mitotic Cells (%) [3]: 11%
Population Normal (%) [3]: 96%
Population Pyknosed Nuclei (%) [3]: 5%
Population Tubulin-Different-Phenotype (%) [3]: 4%
Total Cell Count [3]: 322
Population Apoptotic (%) [4]: 100%
Population Fragmented Nuclei (%) [4]: 19%
Population Healthy Nuclei (%) [4]: 75%
Population Hoechst High Intensity Objects (%) [4]: 1%
Population Mitochondria Different-Phenotype (%) [4]: 0%
Population Mitotic Cells (%) [4]: 0%
Population Normal (%) [4]: 98%
Population Pyknosed Nuclei (%) [4]: 4%
Population Tubulin-Different-Phenotype (%) [4]: 6%
Total Cell Count [4]: 145
Population Apoptotic (%) [5]: 87%
Population Fragmented Nuclei (%) [5]: 22%
Population Healthy Nuclei (%) [5]: 64%
Population Hoechst High Intensity Objects (%) [5]: 2%
Population Membrane Permeable-Phenotype (%) [5]: 2%
Population Mitochondria Different-Phenotype (%) [5]: 1%
Population Mitotic Cells (%) [5]: 12%
Population Normal (%) [5]: 97%
Population Pyknosed Nuclei (%) [5]: 12%
Population Tubulin-Different-Phenotype (%) [5]: 1%
Total Cell Count [5]: 269
Population Apoptotic (%) [6]: 84%
Population Fragmented Nuclei (%) [6]: 20%
Population Healthy Nuclei (%) [6]: 68%
Population Hoechst High Intensity Objects (%) [6]: 1%
Population Membrane Permeable-Phenotype (%) [6]: 1%
Population Mitotic Cells (%) [6]: 15%
Population Normal (%) [6]: 98%
Population Pyknosed Nuclei (%) [6]: 11%
Population Tubulin-Different-Phenotype (%) [6]: 0%
Total Cell Count [6]: 119
Population Apoptotic (%) [7]: 85%
Population Fragmented Nuclei (%) [7]: 26%
Population Healthy Nuclei (%) [7]: 66%
Population Hoechst High Intensity Objects (%) [7]: 2%
Population Membrane Permeable-Phenotype (%) [7]: 6%
Population Mitochondria Different-Phenotype (%) [7]: 6%
Population Mitotic Cells (%) [7]: 14%
Population Normal (%) [7]: 97%
Population Pyknosed Nuclei (%) [7]: 6%
Population Tubulin-Different-Phenotype (%) [7]: 4%
Total Cell Count [7]: 341
Population Apoptotic (%) [8]: 88%
Population Fragmented Nuclei (%) [8]: 18%
Population Healthy Nuclei (%) [8]: 75%
Population Hoechst High Intensity Objects (%) [8]: 3%
Population Membrane Permeable-Phenotype (%) [8]: 9%
Population Mitochondria Different-Phenotype (%) [8]: 2%
Population Mitotic Cells (%) [8]: 11%
Population Normal (%) [8]: 96%
Population Pyknosed Nuclei (%) [8]: 5%
Population Tubulin-Different-Phenotype (%) [8]: 5%
Total Cell Count [8]: 164
Population Apoptotic (%) [9]: 88%
Population Fragmented Nuclei (%) [9]: 18%
Population Healthy Nuclei (%) [9]: 70%
Population Hoechst High Intensity Objects (%) [9]: 1%
Population Membrane Permeable-Phenotype (%) [9]: 3%
Population Mitochondria Different-Phenotype (%) [9]: 1%
Population Mitotic Cells (%) [9]: 11%
Population Normal (%) [9]: 98%
Population Pyknosed Nuclei (%) [9]: 11%
Population Tubulin-Different-Phenotype (%) [9]: 1%
Total Cell Count [9]: 382
Population Apoptotic (%) [10]: 92%
Population Fragmented Nuclei (%) [10]: 21%
Population Healthy Nuclei (%) [10]: 71%
Population Hoechst High Intensity Objects (%) [10]: 0%
Population Mitotic Cells (%) [10]: 7%
Population Normal (%) [10]: 100%
Population Pyknosed Nuclei (%) [10]: 7%
Population Tubulin-Different-Phenotype (%) [10]: 3%
Total Cell Count [10]: 185
Population Apoptotic (%) [11]: 89%
Population Fragmented Nuclei (%) [11]: 23%
Population Healthy Nuclei (%) [11]: 67%
Population Hoechst High Intensity Objects (%) [11]: 2%
Population Membrane Permeable-Phenotype (%) [11]: 5%
Population Mitochondria Different-Phenotype (%) [11]: 1%
Population Mitotic Cells (%) [11]: 10%
Population Normal (%) [11]: 97%
Population Pyknosed Nuclei (%) [11]: 8%
Population Tubulin-Different-Phenotype (%) [11]: 2%
Total Cell Count [11]: 462
Population Apoptotic (%) [12]: 85%
Population Fragmented Nuclei (%) [12]: 12%
Population Healthy Nuclei (%) [12]: 81%
Population Hoechst High Intensity Objects (%) [12]: 0%
Population Membrane Permeable-Phenotype (%) [12]: 4%
Population Mitochondria Different-Phenotype (%) [12]: 3%
Population Mitotic Cells (%) [12]: 14%
Population Normal (%) [12]: 99%
Population Pyknosed Nuclei (%) [12]: 6%
Population Tubulin-Different-Phenotype (%) [12]: 3%
Total Cell Count [12]: 231

From ChEMBL document CHEMBL5058577, “EUbOPEN Chemogenomics Library 2 (Multiplex)” (2022)
